Tested on: HEK-293T
Assay: Multiplex assay against HEK293T;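 as to Population Tubulin-Different-Phenotype (%): share of the cells with healthy nuclei that show this phenotype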
Assay type: toxicity, cell-based
Conditions: human
Procedure, shortened: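 Imaging took place on a CQ1 microscope at 37°C and 5% CO2 once compound had been added to live cells stained at seeding with Hoechst33342, BioTracker Green Microtubule Cytoskeleton Dye, MitoTracker Red and Annexin V Alexa Fluor 680. CellPathfinder machine-learning gating classed cells as Hoechst high-intensity objects or normal cells, classed normal cells as having healthy, pyknosed or fragmented nuclei, and classed pyknosed cells as mitotic or apoptotic. Tubulin, mitochondrial-mass and membrane-permeability phenotypes are per cents of the healthy-nucleus cells.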

[1] = 12 h, 1 µM, compound concentration 1 uM, replicate 1
[2] = 12 h, 1 µM, compound concentration 1 uM, replicate 2
[3] = 12 h, 10 µM, compound concentration 10 uM, replicate 1
[4] = 12 h, 10 µM, compound concentration 10 uM, replicate 2
[5] = 24 h, 1 µM, compound concentration 1 uM, replicate 1
[6] = 24 h, 1 µM, compound concentration 1 uM, replicate 2
[7] = 24 h, 10 µM, compound concentration 10 uM, replicate 1
[8] = 24 h, 10 µM, compound concentration 10 uM, replicate 2

**Q.** What does the source list for `CNC(=O)c1ccc(Nc2nc(OC3CCCC3)c3c(-c4ccc5nc(C)oc5c4)c[nH]c3n2)c(OC)c1`?
**A.** Population Apoptotic (%) [1]: 36%; Population Fragmented Nuclei (%) [1]: 20%; Population Healthy Nuclei (%) [1]: 22%; Population Hoechst High Intensity Objects (%) [1]: 22%; Population Membrane Permeable-Phenotype (%) [1]: 19%; Population Mitochondria Different-Phenotype (%) [1]: 28%; Population Mitotic Cells (%) [1]: 63%; Population Normal (%) [1]: 77%; Population Pyknosed Nuclei (%) [1]: 57%; Population Tubulin-Different-Phenotype (%) [1]: 76%; Total Cell Count [1]: 469; Population Apoptotic (%) [2]: 37%; Population Fragmented Nuclei (%) [2]: 2%; Population Healthy Nuclei (%) [2]: 77%; Population Hoechst High Intensity Objects (%) [2]: 4%; Population Membrane Permeable-Phenotype (%) [2]: 18%; Population Mitochondria Different-Phenotype (%) [2]: 47%; Population Mitotic Cells (%) [2]: 62%; Population Normal (%) [2]: 95%; Population Pyknosed Nuclei (%) [2]: 19%; Population Tubulin-Different-Phenotype (%) [2]: 94%; Total Cell Count [2]: 712; Population Apoptotic (%) [3]: 26%; Population Fragmented Nuclei (%) [3]: 19%; Population Healthy Nuclei (%) [3]: 50%; Population Hoechst High Intensity Objects (%) [3]: 20%; Population Membrane Permeable-Phenotype (%) [3]: 22%; Population Mitochondria Different-Phenotype (%) [3]: 13%; Population Mitotic Cells (%) [3]: 73%; Population Normal (%) [3]: 79%; Population Pyknosed Nuclei (%) [3]: 30%; Population Tubulin-Different-Phenotype (%) [3]: 58%; Total Cell Count [3]: 532; Population Apoptotic (%) [4]: 14%; Population Fragmented Nuclei (%) [4]: 3%; Population Healthy Nuclei (%) [4]: 91%; Population Hoechst High Intensity Objects (%) [4]: 5%; Population Membrane Permeable-Phenotype (%) [4]: 13%; Population Mitochondria Different-Phenotype (%) [4]: 27%; Population Mitotic Cells (%) [4]: 85%; Population Normal (%) [4]: 94%; Population Pyknosed Nuclei (%) [4]: 4%; Population Tubulin-Different-Phenotype (%) [4]: 83%; Total Cell Count [4]: 1205; Population Apoptotic (%) [5]: 61%; Population Fragmented Nuclei (%) [5]: 28%; Population Healthy Nuclei (%) [5]: 13%; Population Hoechst High Intensity Objects (%) [5]: 25%; Population Membrane Permeable-Phenotype (%) [5]: 10%; Population Mitochondria Different-Phenotype (%) [5]: 54%; Population Mitotic Cells (%) [5]: 38%; Population Normal (%) [5]: 74%; Population Pyknosed Nuclei (%) [5]: 57%; Population Tubulin-Different-Phenotype (%) [5]: 58%; Total Cell Count [5]: 472; Population Apoptotic (%) [6]: 43%; Population Fragmented Nuclei (%) [6]: 3%; Population Healthy Nuclei (%) [6]: 80%; Population Hoechst High Intensity Objects (%) [6]: 9%; Population Membrane Permeable-Phenotype (%) [6]: 5%; Population Mitochondria Different-Phenotype (%) [6]: 66%; Population Mitotic Cells (%) [6]: 56%; Population Normal (%) [6]: 90%; Population Pyknosed Nuclei (%) [6]: 15%; Population Tubulin-Different-Phenotype (%) [6]: 78%; Total Cell Count [6]: 721; Population Apoptotic (%) [7]: 24%; Population Fragmented Nuclei (%) [7]: 20%; Population Healthy Nuclei (%) [7]: 62%; Population Hoechst High Intensity Objects (%) [7]: 15%; Population Membrane Permeable-Phenotype (%) [7]: 23%; Population Mitochondria Different-Phenotype (%) [7]: 15%; Population Mitotic Cells (%) [7]: 75%; Population Normal (%) [7]: 84%; Population Pyknosed Nuclei (%) [7]: 17%; Population Tubulin-Different-Phenotype (%) [7]: 81%; Total Cell Count [7]: 481; Population Apoptotic (%) [8]: 11%; Population Fragmented Nuclei (%) [8]: 10%; Population Healthy Nuclei (%) [8]: 86%; Population Hoechst High Intensity Objects (%) [8]: 5%; Population Membrane Permeable-Phenotype (%) [8]: 17%; Population Mitochondria Different-Phenotype (%) [8]: 11%; Population Mitotic Cells (%) [8]: 88%; Population Normal (%) [8]: 94%; Population Pyknosed Nuclei (%) [8]: 2%; Population Tubulin-Different-Phenotype (%) [8]: 87%; Total Cell Count [8]: 1423

**Q.** With `Cc1ccc2nc(NCCN)c3ncc(C)n3c2c1.O=C(O)C(F)(F)F.O=C(O)C(F)(F)F` as the compound, how does the “Population Apoptotic (%)” value [1] read?
**A.** 29%

**Q.** What about the “Population Fragmented Nuclei (%)” value [1] of the same compound?
**A.** 14%

**Q.** And the “Population Healthy Nuclei (%)” value [1]?
**A.** 67%

**Q.** What about the “Population Hoechst High Intensity Objects (%)” value [1] of the same compound?
**A.** 13%

**Q.** What about the “Population Membrane Permeable-Phenotype (%)” value [1] of the same compound?
**A.** 6%

**Q.** And the “Population Mitochondria Different-Phenotype (%)” value [1]?
**A.** 2%

**Q.** And the “Population Mitotic Cells (%)” value [1]?
**A.** 70%

**Q.** What about the “Population Normal (%)” value [1] of the same compound?
**A.** 86%

**Q.** What about the “Population Pyknosed Nuclei (%)” value [1] of the same compound?
**A.** 18%

**Q.** And the “Population Tubulin-Different-Phenotype (%)” value [1]?
**A.** 3%

**Q.** What about the “Total Cell Count” value [1] of the same compound?
**A.** 581

**Q.** And the “Population Apoptotic (%)” value [2]?
**A.** 14%

**Q.** What about the “Population Fragmented Nuclei (%)” value [2] of the same compound?
**A.** 10%

**Q.** What about the “Population Healthy Nuclei (%)” value [2] of the same compound?
**A.** 85%

**Q.** And the “Population Hoechst High Intensity Objects (%)” value [2]?
**A.** 2%

**Q.** And the “Population Membrane Permeable-Phenotype (%)” value [2]?
**A.** 1%

**Q.** And the “Population Mitochondria Different-Phenotype (%)” value [2]?
**A.** 9%

**Q.** What about the “Population Mitotic Cells (%)” value [2] of the same compound?
**A.** 85%

**Q.** What about the “Population Normal (%)” value [2] of the same compound?
**A.** 97%

**Q.** And the “Population Pyknosed Nuclei (%)” value [2]?
**A.** 3%

**Q.** What about the “Population Tubulin-Different-Phenotype (%)” value [2] of the same compound?
**A.** 5%

**Q.** And the “Total Cell Count” value [2]?
**A.** 1754

**Q.** And the “Population Apoptotic (%)” value [3]?
**A.** 25%

**Q.** What about the “Population Fragmented Nuclei (%)” value [3] of the same compound?
**A.** 13%

**Q.** And the “Population Healthy Nuclei (%)” value [3]?
**A.** 58%

**Q.** What about the “Population Hoechst High Intensity Objects (%)” value [3] of the same compound?
**A.** 14%

**Q.** What about the “Population Membrane Permeable-Phenotype (%)” value [3] of the same compound?
**A.** 5%

**Q.** What about the “Population Mitochondria Different-Phenotype (%)” value [3] of the same compound?
**A.** 14%

**Q.** And the “Population Mitotic Cells (%)” value [3]?
**A.** 75%

**Q.** And the “Population Normal (%)” value [3]?
**A.** 85%

**Q.** And the “Population Pyknosed Nuclei (%)” value [3]?
**A.** 27%

**Q.** What about the “Population Tubulin-Different-Phenotype (%)” value [3] of the same compound?
**A.** 14%

**Q.** What about the “Total Cell Count” value [3] of the same compound?
**A.** 591

**Q.** What about the “Population Apoptotic (%)” value [4] of the same compound?
**A.** 26%

**Q.** And the “Population Fragmented Nuclei (%)” value [4]?
**A.** 5%

**Q.** And the “Population Healthy Nuclei (%)” value [4]?
**A.** 83%

**Q.** And the “Population Hoechst High Intensity Objects (%)” value [4]?
**A.** 5%

**Q.** What about the “Population Membrane Permeable-Phenotype (%)” value [4] of the same compound?
**A.** 1%

**Q.** What about the “Population Mitochondria Different-Phenotype (%)” value [4] of the same compound?
**A.** 27%

**Q.** What about the “Population Mitotic Cells (%)” value [4] of the same compound?
**A.** 73%

**Q.** What about the “Population Normal (%)” value [4] of the same compound?
**A.** 94%

**Q.** And the “Population Pyknosed Nuclei (%)” value [4]?
**A.** 10%

**Q.** And the “Population Tubulin-Different-Phenotype (%)” value [4]?
**A.** 19%

**Q.** And the “Total Cell Count” value [4]?
**A.** 1004

**Q.** What about the “Population Apoptotic (%)” value [5] of the same compound?
**A.** 35%

**Q.** What about the “Population Fragmented Nuclei (%)” value [5] of the same compound?
**A.** 14%

**Q.** What about the “Population Healthy Nuclei (%)” value [5] of the same compound?
**A.** 76%

**Q.** What about the “Population Hoechst High Intensity Objects (%)” value [5] of the same compound?
**A.** 6%

**Q.** And the “Population Membrane Permeable-Phenotype (%)” value [5]?
**A.** 5%

**Q.** What about the “Population Mitochondria Different-Phenotype (%)” value [5] of the same compound?
**A.** 3%

**Q.** And the “Population Mitotic Cells (%)” value [5]?
**A.** 64%

**Q.** And the “Population Normal (%)” value [5]?
**A.** 93%

**Q.** And the “Population Pyknosed Nuclei (%)” value [5]?
**A.** 8%

**Q.** And the “Population Tubulin-Different-Phenotype (%)” value [5]?
**A.** 6%

**Q.** And the “Total Cell Count” value [5]?
**A.** 670

**Q.** What about the “Population Apoptotic (%)” value [6] of the same compound?
**A.** 5%

**Q.** What about the “Population Fragmented Nuclei (%)” value [6] of the same compound?
**A.** 30%

**Q.** What about the “Population Healthy Nuclei (%)” value [6] of the same compound?
**A.** 67%

**Q.** And the “Population Hoechst High Intensity Objects (%)” value [6]?
**A.** 3%

**Q.** And the “Population Membrane Permeable-Phenotype (%)” value [6]?
**A.** 4%

**Q.** What about the “Population Mitochondria Different-Phenotype (%)” value [6] of the same compound?
**A.** 1%

**Q.** What about the “Population Mitotic Cells (%)” value [6] of the same compound?
**A.** 94%

**Q.** What about the “Population Normal (%)” value [6] of the same compound?
**A.** 96%

**Q.** And the “Population Pyknosed Nuclei (%)” value [6]?
**A.** 1%

**Q.** What about the “Total Cell Count” value [6] of the same compound?
**A.** 2957

**Q.** What about the “Population Apoptotic (%)” value [7] of the same compound?
**A.** 38%

**Q.** And the “Population Fragmented Nuclei (%)” value [7]?
**A.** 14%

**Q.** And the “Population Healthy Nuclei (%)” value [7]?
**A.** 60%

**Q.** And the “Population Hoechst High Intensity Objects (%)” value [7]?
**A.** 20%

**Q.** And the “Population Membrane Permeable-Phenotype (%)” value [7]?
**A.** 6%

**Q.** What about the “Population Mitochondria Different-Phenotype (%)” value [7] of the same compound?
**A.** 18%

**Q.** And the “Population Mitotic Cells (%)” value [7]?
**A.** 61%

**Q.** What about the “Population Normal (%)” value [7] of the same compound?
**A.** 79%

**Q.** And the “Population Pyknosed Nuclei (%)” value [7]?
**A.** 25%

**Q.** And the “Population Tubulin-Different-Phenotype (%)” value [7]?
**A.** 12%

**Q.** What about the “Total Cell Count” value [7] of the same compound?
**A.** 482

**Q.** And the “Population Apoptotic (%)” value [8]?
**A.** 44%

**Q.** And the “Population Fragmented Nuclei (%)” value [8]?
**A.** 7%

**Q.** What about the “Population Healthy Nuclei (%)” value [8] of the same compound?
**A.** 85%

**Q.** What about the “Population Hoechst High Intensity Objects (%)” value [8] of the same compound?
**A.** 10%

**Q.** What about the “Population Membrane Permeable-Phenotype (%)” value [8] of the same compound?
**A.** 1%

**Q.** What about the “Population Mitochondria Different-Phenotype (%)” value [8] of the same compound?
**A.** 27%

**Q.** And the “Population Mitotic Cells (%)” value [8]?
**A.** 55%

**Q.** And the “Population Normal (%)” value [8]?
**A.** 89%

**Q.** What about the “Population Pyknosed Nuclei (%)” value [8] of the same compound?
**A.** 6%

**Q.** What about the “Population Tubulin-Different-Phenotype (%)” value [8] of the same compound?
**A.** 19%

**Q.** And the “Total Cell Count” value [8]?
**A.** 858

From ChEMBL document CHEMBL4689842, “EUbOPEN Chemogenomics Library wave 1” (2021)
